System: Staphylococcus aureus
Assay: Induction of membrane permeabilization in Staphylococcus aureus ATCC 33591 assessed as increase in fluorescence intensity measured upto 28 mins by propidium iodide staining based fluorescence spectroscopic technique
Format: functional, organism-based
Method in brief: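 Mid-log MRSA washed in 5 mM HEPES and resuspended in 1:1 HEPES (5 mM) and glucose (5 mM). Propidium iodide added at 10 µM final. Baseline fluorescence (ex 535/em 617 nm) read 4 min, compound in water added, read to 28 min. Water control; triplicates averaged.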

CCCCCCNC(=O)C[N+](C)(CCO)CCCCCCCCCCCC[N+](C)(CCO)CC(=O)NCCCCCC.O=C([O-])C(F)(F)F.O=C([O-])C(F)(F)F (stereo unspecified)
Activity: Dose-dependent effect
